The structures appear in SMILES notation.

Series [1] in a line: in vivo. As to conditions: BALB/c, mouse, serum, 50 mg/kg.
Series [2] is described as follows: physchem. As to conditions: octanol/water.
The nature of series [3]: in vivo. The note with it: BALB/c, mouse, serum, 10 mg/kg.
Series [4] deals with Mus musculus. Nature of the series: AUC in BALB/c mouse at 20 mg/kg, po normalized to 10 mg/kg. The note with it: in vivo. It counts as ADME, organism-based, Plasma.
Series [5] concerns Mus musculus. As to the kind of experiment: Cmax in BALB/c mouse at 20 mg/kg, po normalized to 10 mg/kg after 15 mins. The format is ADME, organism-based. Details: dose 20 mg/kg, route oral. The note with it: in vivo.
The nature of series [6]: AUC in Sprague-Dawley rat 10 mg/kg, po. It counts as ADME, organism-based. Set-up: dose 10 mg/kg, route oral. As to conditions: plasma. In a few lines: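 Male Sprague–Dawley rats, 6 weeks old, fasted 18 h, 3–4 per group. Oral dose 10 mg/5 ml/kg in 0.5% methylcellulose. Blood (0.4 ml) drawn at 0.25, 0.5, 1, 2 and 6 h. Plasma held at −20 °C, drug measured by LC/MS/MS, and PK parameters derived by non-compartmental analysis.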

The species named for series [7] is Mus musculus. The note with it: in vivo, 5 mg/kg.
For series [8], the species on record is Mus musculus. The note with it: in vivo, 10 mg/kg.
Series [9] is described as follows: in vivo. The note with it: BALB/c, mouse, 5 mg/kg.
A short description of series [10]: in vivo. The note with it: BALB/c, mouse, plasma, iv, 10 mg/kg.
A short description of series [11]: in vivo. The note with it: Sprague-Dawley, rat, 10 mg/kg.
Series [12] can be described thus: in vivo. As to conditions: Sprague-Dawley, rat, blood, 10 mg/kg.
Series [13] is described as follows: in vivo. The note with it: Sprague-Dawley, rat, plasma, iv, 10 mg/kg.
Series [14] can be described thus: in vivo. The note with it: Sprague-Dawley, rat, plasma, 10 mg/kg.
The nature of series [15]: in vivo. The note with it: Sprague-Dawley, rat, 10 mg/kg. The source holds these as a separate data set.
Series [16] relates to Rattus norvegicus. Nature of the series: Cmax in Sprague-Dawley rat at 10 mg/kg, iv. As to conditions: in vivo.
Series [17] can be described thus: AUC in BALB/c mouse at 10 mg/kg, po. The format is ADME, organism-based. Set-up: dose 10 mg/kg, route oral. As to conditions: plasma.
Series [18] relates to Mus musculus. As to the kind of experiment: Cmax in BALB/c mouse at 10 mg/kg, po after 15 mins. It counts as ADME, organism-based. Set-up: dose 10 mg/kg, route oral. As to conditions: in vivo. In a few lines: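 Female BALB/c mice, 8 weeks old, 4 per group. Dosed orally at 10 mg/1 ml/kg in 0.5% CMC. Drug level estimated by adding serum (0.01–10% final) to a Eu-VCAM-1/Fc binding assay on CHO-K1 cells expressing human VLA-4.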

The nature of series [19]: AUC in Beagle dog at 1 mg/kg, po. It counts as ADME, organism-based, Canis lupus familiaris. Details: dose 1 mg/kg, route oral. The note with it: plasma.
The species entered for series [20] is Rattus norvegicus. As to conditions: in vivo, 10 mg/kg.
For series [21], the species on record is Canis familiaris. As to conditions: dog, in vivo, po, 1 mg/kg.
For series [22], the species on record is Canis familiaris. The note with it: dog, in vivo, po, 1 mg/kg. This is another data set of the same source.
Series [23] is described as follows: in vivo. As to conditions: BALB/c, mouse, 5 mg/kg. This is another data set of the same source.
The nature of series [24]: in vivo. As to conditions: BALB/c, mouse, plasma, 10 mg/kg.
Series [25] can be described thus: in vivo. As to conditions: BALB/c, mouse, 10 mg/kg.
A short description of series [26]: in vivo. As to conditions: beagle, dog, po, 2 mg/kg.
Series [27] in a line: in vivo. As to conditions: beagle, dog, 1 mg/kg.
The nature of series [28]: in vivo. The note with it: beagle, dog, plasma, iv, 1 mg/kg.

For the compound `COc1cc(CC(=O)N2C[C@@H](F)C[C@H]2COc2ccc(C(=O)O)cc2)ccc1NC(=O)Nc1ccccc1Cl`, the concentration at 0.5 h in [1] was determined as 142 ng/mL. Moreover, the logD in series [2] worked out at 1.87.
`O=C(Nc1ccccc1Cl)Nc1ccc(CC(=O)N2C[C@@H](F)C[C@H]2COc2ccc(C(=O)O)cc2)cc1Br` yielded a concentration at […] in [3] of 1880 ng/mL. The logD in series [2] was found to be 2.17.
In the case of `Cc1cc(CC(=O)N2C[C@@H](F)C[C@H]2COc2ccc(C(=O)O)cc2)ccc1NC(=O)Nc1ccccc1Br`, the exposure (AUC) is 1095 ng·h/mL in series [4], 5230 ng·h/mL in series [6], 5260 ng·h/mL in [10] and 15600 ng·h/mL in series [13]. The results for the Cmax in series [5] and in [16] were 391 ng/mL and 6700 ng/mL, respectively. The MRT in series [7] turned out to be 2.3 h; in [12] it was 2 h. In series [8], this compound returned a Vdss of 0.67 L/kg. In addition, the concentration at […] in series [3] amounted to 693 ng/mL. Besides, the bioavailability in series [9] came out at 21%; in series [11] it was 34%. The clearance in [14] came out at 11.3 mL/min/kg. In series [15], this compound showed a Vd of 0.29 L/kg. In addition, the logD in [2] worked out at 1.64.
In [3], `O=C(Nc1ccc(CC(=O)N2C[C@@H](F)C[C@H]2COc2ccc(C(=O)O)cc2)cc1Cl)Nc1ccccc1Br` had a concentration at […] of 2160 ng/mL. Besides, the logD in series [2] turned out to be 2.34.
For `Cc1ccccc1NC(=O)Nc1ccc(CC(=O)N2C[C@@H](F)C[C@H]2COc2ccc(C(=O)O)cc2)cc1Cl`, the area under the curve (AUC) in [17] is 2540 ng·h/mL; in [6], 11500 ng·h/mL; in series [19], 3120 ng·h/mL; in [10] it was 8900 ng·h/mL; in [13], 31900 ng·h/mL; in series [28] it was 5680 ng·h/mL. The Cmax amounted to 2250 ng/mL in [18], 2370 ng/mL in series [21] and 13000 ng/mL in series [16]. Also, the clearance came to 5.2 mL/min/kg in [20] and 18.5 mL/min/kg in series [24]. In [22], this compound yielded a Vdss of 0.14 L/kg. In addition, the concentration at […] in series [3] was 3660 ng/mL. Besides, the bioavailability in [9] worked out at 28%; in series [11] it was 36%; in series [26], 55%. In addition, the MRT was found to be 1.2 h in series [23], 1.7 h in series [12] and 1.6 h in [27]. Besides, the Vd in series [25] was 0.33 L/kg; in [15] it was 0.24 L/kg. The same compound showed a logD in [2] of 1.61.
Consider `Cc1cc(CC(=O)N2C[C@@H](F)C[C@H]2COc2ccc(C(=O)O)cc2)ccc1NC(=O)Nc1ccccc1Cl`, for which the concentration at […] in [3] came to 472 ng/mL. The logD in series [2] was 1.69.
The compound `Cc1ccccc1NC(=O)Nc1ccc(CC(=O)N2C[C@@H](F)C[C@H]2COc2ccc(C(=O)O)cc2)cc1C` came in with a concentration at […] in [3] of 368 ng/mL. Besides, the logD in series [2] turned out to be 1.09.
